Test results as given in ChEMBL document CHEMBL4152234, “Aminobenzothiazole derivatives stabilize the thermolabile p53 cancer mutant Y220C and show anticancer activity in p53-Y220C cell lines” (Eur J Med Chem, 2018).
Activity calls are given as the source filed them. The rule behind the calls is not given here.

Tests used:
Assay type in all cases: cell-based
[1] = test system: Cellular tumor antigen p53 (Homo sapiens), P04637 [Y220C]; test: Activation of p53 Y220C mutant in human NUGC3 cells assessed as change in KAT2B mRNA level at 60 uM after 18 hrs by RT-PCR method relative to control
Outline: (§1)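 p53 signalling qPCR array covering 84 p53 pathway genes. Cells were exposed for 18 h, and compound and control wells both held 0.5% DMSO. Total RNA was extracted and purified. Fold-changes were calculated by the ΔΔCt method against the untreated sample, with β2-microglobulin (B2M) as the housekeeping gene. Each cell line was run in two independent biological replicates.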

[2] = test system: Cellular tumor antigen p53 (Homo sapiens), P04637 [Y220C]; test: Activation of p53 Y220C mutant in human NUGC3 cells assessed as change in BIRC5 mRNA level at 60 uM after 18 hrs by RT-PCR method relative to control
Outline: (§2)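 p53 signalling qPCR array covering 84 genes. Cells were exposed for 18 h, with 0.5% DMSO in both compound and control samples. Total RNA was extracted and purified. Fold-changes were calculated by ΔΔCt using β2-microglobulin (B2M) as the housekeeping gene. Two independent biological replicates were run per cell line.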

[3] = test system: Cellular tumor antigen p53 (Homo sapiens), P04637 [Y220C]; test: Activation of p53 Y220C mutant in human NUGC3 cells assessed as change in RB1 mRNA level at 60 uM after 18 hrs by RT-PCR method relative to control; outline: as §1
[4] = test system: Cellular tumor antigen p53 (Homo sapiens), P04637 [Y220C]; test: Activation of p53 Y220C mutant in human NUGC3 cells assessed as change in EGFR mRNA level at 60 uM after 18 hrs by RT-PCR method relative to control; outline: as §2
[5] = test system: Cellular tumor antigen p53 (Homo sapiens), P04637 [Y220C]; test: Activation of p53 Y220C mutant in human NUGC3 cells assessed as change in CDC25A mRNA level at 60 uM after 18 hrs by RT-PCR method relative to control; outline: as §2
[6] = test system: Cellular tumor antigen p53 (Homo sapiens), P04637 [Y220C]; test: Activation of p53 Y220C mutant in human NUGC3 cells assessed as change in TP73 mRNA level at 60 uM after 18 hrs by RT-PCR method relative to control; outline: as §1
[7] = biological target: T1, Cellular tumor antigen p53 (Homo sapiens, UniProt P04637); test: Activation of p53 in human NUGC4 cells assessed as change in TP63 mRNA level at 60 uM after 18 hrs by RT-PCR method relative to control; conditions: read-out: FC
[8] = biological target: T1, Cellular tumor antigen p53; test: Activation of p53 in human NUGC4 cells assessed as change in CCNB1 mRNA level at 60 uM after 18 hrs by RT-PCR method relative to control; conditions: read-out: FC
Outline: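 p53 signaling qPCR array of 84 p53-pathway genes. Cells were treated in 6-well plates for 18 h with 0.5% DMSO in compound and control samples. Total RNA was extracted and fold-changes were obtained by the ΔΔCt method against untreated control, with β2-microglobulin (B2M) as housekeeping gene. Two independent biological replicates per cell line.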

[9] = test system: Cellular tumor antigen p53 (Homo sapiens), P04637 [Y220C]; test: Activation of p53 Y220C mutant in human HuH7 cells assessed as increase in NOXA mRNA level at 30 uM after 18 hrs by RT-PCR method
Outline: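 Real-time PCR. Cells were treated for 18 h, with 0.5% DMSO in both compound and control samples. Relative mRNA levels were quantified by the ΔΔCt method as fold-change against the untreated sample. Each sample was measured in triplicate, and data are given as mean ± SEM with an unpaired t-test.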

fold change (FC) [1]: 0.8
fold change (FC) [2]: 0.6
fold change (FC) [3]: 0.9
fold change (FC) [4]: 1
fold change (FC) [5]: 0.6
fold change (FC) [6]: 1.2
fold induction at 60 µM [7]: 0.5
fold induction at 60 µM [8]: 0.7
Activity [9]: Active
Compound: CCNC(=O)c1c(O)c(I)c(-n2cccc2)c2sc(N(CC)CC)nc12
